Molecules are shown by their SMILES.

The target in test [1] is Platelet glycoprotein 4 (Mus musculus) (UniProt Q08857). Nature of the test: Modulation of CD36 receptor in mouse RAW 264.7 cells assessed as inhibition of R-FSL-1-induced NO production pretreated for 30 mins followed by R-FSL-1 stimulation measured after 1140 min by fluorescence plate reader assay. The class given is cell-based. The following applies: RAW264.7, filed as modulator, time 1170.0 min. Put shortly: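 RAW 264.7 cells seeded at 1.5 × 10^5 per well in DMEM with pen/strep. After 2 h, medium changed to DMEM with 0.2% BSA containing peptide. Cells stimulated with R-FSL-1 at 300 ng/mL for 19 h. Nitrite in 25 μL supernatant reacted with 0.5 μg 2,3-diaminonaphthalene in 50 mM phosphate pH 7.5, 15 min at room temperature in the dark, stopped with NaOH. Fluorescence read.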

Test [2] shares this target. Nature of the test: Modulation of CD36 receptor in mouse RAW 264.7 cells assessed as inhibition of R-FSL-1-induced NO production at competitive receptor binding assay IC50 concentration pretreated for 30 mins followed by R-FSL-1 stimulation measured after 19 hrs by fluorescence plate reader assay relative to R-FSL-1. It counts as cell-based. Further details: scale not given: the % may be the effect or the level left. The following applies: RAW264.7, time 1170.0 min.

Test [3] has the same target. Nature of the test: Modulation of CD36 receptor in mouse RAW 264.7 cells assessed as inhibition of R-FSL-1-induced TNFalpha production pretreated for 30 mins followed by R-FSL-1 stimulation measured after 4 hrs by ELISA. It counts as cell-based. The following applies: RAW264.7, filed as modulator, time 4.5 hrs. Put shortly:
(§1)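 RAW 264.7 cells seeded at 1.5 × 10^5 per well and weaned overnight in DMEM with 1% pen/strep. Medium then changed to DMEM with 0.2% BSA. Cells pretreated 30 min with peptide at 10^-7 M, with linear [azaTyr4]-GHRP-6 as reference. Stimulated with R-FSL-1 at 300 ng/mL for 4 h at 37 °C. TNF-α or CCL-2 in supernatant measured by ELISA. Inhibition % = (FSL-1 − treated)/(FSL-1 − basal) × 100.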
A general note: ELISA stands for enzyme-linked immunosorbent assay.

The target is the same in test [4]. Nature of the test: Modulation of CD36 receptor in mouse RAW 264.7 cells assessed as inhibition of R-FSL-1-induced TNFalpha production at competitive receptor binding assay IC50 concentration pretreated for 30 mins followed by R-FSL-1 stimulation measured after 19 hrs by ELISA relative to R-FSL-1. The class given is cell-based. Details: scale not given: the % may be the effect or the level left. The following applies: RAW264.7, time 19.5 hrs.

The target is the same in test [5]. Nature of the test: Modulation of CD36 receptor in mouse RAW 264.7 cells assessed as inhibition of R-FSL-1-induced CCL-2 production pretreated for 30 mins followed by R-FSL-1 stimulation measured after 4 hrs by ELISA. The following applies: RAW264.7, filed as modulator, time 4.5 hrs. The class given is cell-based. Put shortly: as §1
For test [6] the target is unchanged. Nature of the test: Modulation of CD36 receptor in mouse RAW 264.7 cells assessed as inhibition of R-FSL-1-induced CCl-2 production at competitive receptor binding assay IC50 concentration pretreated for 30 mins followed by R-FSL-1 stimulation measured after 19 hrs by ELISA relative to R-FSL-1. The class given is cell-based. Further details: scale not given: the % may be the effect or the level left. The following applies: RAW264.7, time 19.5 hrs.

The target is the same in test [7]. Nature of the test: Modulation of CD36 receptor in mouse BMA3.1A7 cells assessed as inhibition of R-FSL-1-induced IL-1beta production […] measured after 4 hrs by ELISA. The class given is cell-based. The following applies: filed as modulator, time 4.5 hrs.
Test [8] shares this target. Nature of the test: Modulation of CD36 receptor in mouse BMA3.1A7 cells assessed as inhibition of R-FSL-1-induced IL-1beta production at competitive receptor binding assay IC50 concentration pretreated for 30 mins followed by R-FSL-1 stimulation measured after 4 hrs by ELISA relative to R-FSL-1. It counts as cell-based. Further details: scale not given: the % may be the effect or the level left. The following applies: time 4.5 hrs.

The target in a further test is Platelet glycoprotein 4 (Rattus norvegicus, UniProt Q07969). Nature of the test: Displacement of [125I]-Tyr-Bpa-Ala-hexarelin from rat CD36 receptor in heart tissue membrane incubated for 60 mins by competitive receptor binding assay. It counts as cell membranes. Put shortly:
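Rat heart membranes (50 μg) incubated in the dark with 250,000 cpm [125I]-Tyr-Bpa-Ala-hexarelin in 50 mM Tris-HCl pH 7.4, 2 mM EGTA, 0.05% bacitracin, with competitor at 0.1–10 μM; hexarelin as reference. Nonspecific binding defined with 50 μM peptide. 60 min at 22 °C, then UV photolysis at 365 nm for 15 min at 4 °C. Pellets resolved on 7.5% SDS-PAGE.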

Platelet glycoprotein 4 (Mus musculus), sequence (Q08857 whole entry): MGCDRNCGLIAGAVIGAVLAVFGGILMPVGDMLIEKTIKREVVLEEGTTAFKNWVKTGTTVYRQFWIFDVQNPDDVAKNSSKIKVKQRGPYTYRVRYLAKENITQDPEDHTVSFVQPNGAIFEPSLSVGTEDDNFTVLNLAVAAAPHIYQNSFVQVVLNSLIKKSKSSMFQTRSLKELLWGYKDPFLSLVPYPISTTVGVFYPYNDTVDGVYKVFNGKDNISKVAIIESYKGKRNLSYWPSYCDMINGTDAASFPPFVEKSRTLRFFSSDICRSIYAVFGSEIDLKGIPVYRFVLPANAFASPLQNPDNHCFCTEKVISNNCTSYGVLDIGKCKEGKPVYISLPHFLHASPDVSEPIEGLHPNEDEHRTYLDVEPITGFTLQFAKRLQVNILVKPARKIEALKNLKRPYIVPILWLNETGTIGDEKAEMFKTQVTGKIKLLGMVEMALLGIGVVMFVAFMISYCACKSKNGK
Platelet glycoprotein 4, sequence (Q07969 whole entry): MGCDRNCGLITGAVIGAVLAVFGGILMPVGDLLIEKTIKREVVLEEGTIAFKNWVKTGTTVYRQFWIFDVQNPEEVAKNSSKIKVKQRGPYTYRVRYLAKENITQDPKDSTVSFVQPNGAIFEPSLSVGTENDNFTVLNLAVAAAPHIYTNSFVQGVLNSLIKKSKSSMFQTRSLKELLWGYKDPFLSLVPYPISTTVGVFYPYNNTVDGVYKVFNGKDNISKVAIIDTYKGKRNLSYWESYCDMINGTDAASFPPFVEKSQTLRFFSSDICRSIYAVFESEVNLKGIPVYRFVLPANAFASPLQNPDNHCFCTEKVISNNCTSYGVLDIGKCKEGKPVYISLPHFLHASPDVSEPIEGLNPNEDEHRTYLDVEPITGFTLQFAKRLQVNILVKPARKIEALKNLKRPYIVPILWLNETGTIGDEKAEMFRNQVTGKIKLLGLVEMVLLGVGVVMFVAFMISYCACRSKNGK

As usually defined, the IC50 is the concentration that inhibits the measured activity by half. As to `CCCN1CCCC[C@@H](C(N)=O)NC(=O)[C@@H](Cc2ccccc2)NC(=O)[C@H](Cc2c[nH]c3ccccc23)NC(=O)[C@H](C)NC(=O)[C@@H](Cc2c[nH]c3ccccc23)NC(=O)N(NC(=O)[C@H](C)N)CCCC1`, the Activity in [1] stood at 2.08 µM; in test [2], 36%; in [3], 4110 pmol; in [4], 21%; in test [5], 802 pmol; in test [6] it was 34%. Besides, the Activity turned out to be 312 pmol in test [7] and 29% in [8]. The IC50 at Platelet glycoprotein 4 worked out at 2.26 µM.

Turning to `C=CCN1CC#CCN(NC(=O)[C@H](C)N)C(=O)N[C@@H](C)C(=O)N[C@@H](Cc2c[nH]c3ccccc23)C(=O)N[C@H](Cc2ccccc2)C(=O)N[C@H](C(N)=O)CC1`, the Activity in test [1] stood at 2.51 µM; in test [2], 15%; in [3], 4850 pmol; in [4] it was 3%; in test [5], 954 pmol; in test [6], 17%. Besides, the Activity in test [7] stood at 389 pmol; in test [8], 6%. The compound also yielded a half-inhibitory concentration (IC50) at Platelet glycoprotein 4 of 10.2 µM.
